# Compound activity deposited in PubChem by several laboratories.
# The sample as a whole holds a higher share of hits than the screen did.
# CHOP inhibitor – inhibitors of CHOP promoter induction, primary screen, cell-based, unfolded protein response, luciferase reporter; 220,000 compounds, 3.8% hits; inhibition, % at 10 µM; CHO-K1 CHOP-promoter luciferase, tunicamycin-induced, 15-18 h;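 active means compounds that reduced the stress-induced luciferase reporter signal by more than about 70% of percent inhibition, limit read from the data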;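 further: 0% = tunicamycin plus vehicle and 100% = wells without tunicamycin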
# UPR CHOP act – activators of apoptotic CHOP UPR arm, primary screen, cell-based, CHO-CHOP luciferase reporter, luminescence, uHTS | activation, % at 10 µM | UPR activation; percent of tunicamycin response over DMSO baseline | AID 449763, 2010 | 330,000 compounds, 0.34% hits;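 active means at 10 µM dose, activation of 40% or more, normalized to positive control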;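 further: 100% = tunicamycin at 10 µg/mL and 0% = DMSO alone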
#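 System: CHO-CHOP luciferase reporter cell line | Buffer or medium: F12 medium containing 10% fetal bovine serum | Doses: One dose, 10 µM in 0.5% DMSO | Times: 6 h compound exposure at 37 °C after overnight seeding | Signal: Luciferase luminescence | Read-out: % activation vs tunicamycin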
# L major viab – Leishmania major promastigote growth inhibition, primary screen. 200,000 compounds, 9% hits. inhibition, % at 10 µM. Leishmania major promastigotes, resazurin fluorescence viability; in the data active means inhibition above about 50%;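 further: promastigotes grown with compound for 44 hours at 28 °C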
# T cruzi repl – inhibitors of intracellular T. cruzi growth, primary screen, luminescence, NIH3T3 host cells | T. cruzi beta-gal in NIH3T3, 90 h | 300,000 compounds, 1.4% hits | inhibition, % (no concentration beside the values) | AID 1885, 2009;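 active means mean inhibition across valid replicates above about 55%, limit read from the data; inconclusive means mean below that limit but half or more replicates reach it; inactive means mean below it, under half of replicates reach it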;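 further: signal also drops with host cell toxicity which is not excluded here; 0% = plate median of DMSO wells and 100% = zero luminescence signal; higher percent means less beta-gal luminescence so fewer parasites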
#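 assay system = mouse NIH/3T3 fibroblasts infected with β-gal-expressing T. cruzi Tulahuen C4 | input = 5,000 NIH/3T3 host cells per well | buffer or medium = DMEM plus 2% FBS | timing = 3 h host attachment, then at least 90 h co-culture | measured by = GalScreen luminescence, 60 min | evaluation = luminescence reflecting intracellular parasite burden, expressed as percent inhibition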
# Dynein transport – inhibitors of GR-EGFP nuclear translocation, primary screen, dynein cargo transport inhibitor project, imaging, high-content, 3617.4 mouse cells | 220,000 compounds, 0.47% hits | z-score, hits read low | test concentration mostly 20 µM; stimulated with dexamethasone, 1 µM; active compounds read low | AID 1381, 2008;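 active means plate z-score of nuclear minus cytoplasmic receptor signal below a set negative limit, without overly bright fluorescence or cell loss, cut at about -3.5 in these data, passing the limit was not always enough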;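 further: z-score of nuclear minus cytoplasmic ring GR-EGFP intensity difference per well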
#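 Buffer or medium: tet-free, stripped-serum medium; reagent: dexamethasone at 1.0 µM final, 30 min; incubation: 48 h induction, 1 h compound, 30 min dex at 37 °C; measured by: formaldehyde fixation, Hoechst nuclear stain, 10x automated fluorescence imaging; read-out: nuclear-to-cytoplasmic GR-EGFP distribution per well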
# XBP1 UPR activ – activators of adaptive XBP1 UPR arm, primary screen, cell-based, CHO-XBP1 luciferase reporter, luminescence, uHTS; IRE1-XBP1 UPR activation; percent of tunicamycin response, DMSO as zero; 330,000 compounds, 0.33% hits; activation, % at 20 µM;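 active means versus positive control, 20 µM dose yields 30% or more activation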;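 further: 100% = tunicamycin at 10 µg/mL and 0% = DMSO only wells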
#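 incubation = overnight seeding at 37 °C, 6 h compound treatment at 37 °C | assay system = CHO-XBP1 cells stably carrying IRE1-XBP1-driven luciferase reporter | input = 1000 cells per well | detection = luciferase luminescence | dosing = single point, 20 µM final compound, 1% DMSO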
# * marks the source's active call; other numbers are inactive results; ? = inconclusive; . = no result given.
SMILES,CHOP inhibitor,UPR CHOP act,L major viab,T cruzi repl,Dynein transport,XBP1 UPR activ
Cc1ccc(O)c(C2=Nc3ccccc3N=C(c3ccco3)C2)c1,87*,-1,1,-7,-0.73,0
COc1ccc(CC(=O)NNC(=O)c2ccc(Br)o2)cc1,.,0,.,6,.,-2
COc1cnc(-c2ccccn2)nc1Oc1cccc(Cl)c1,-6,2,100*,-1,.,3
COC(=O)c1c(NC(=S)Nc2ccccc2Cl)sc(C)c1C,89*,-1,-4,-16,-0.54,1
Oc1ccc(N=Nc2ccc3c(c2)OCO3)c2ccccc12,101*,66*,.,?,-0.97,0
C/C(=N\NC(=O)c1cccc(C)c1)c1cccc(NC(=O)c2ccco2)c1,-30,1,83*,-10,0.29,-2
CCn1cc(-c2cc(C(=O)O)c3ccccc3n2)cn1,11,-2,-5,-3,-0.74,-1
CCN1CCN(C(=O)C(Cc2ccccc2)NC(=O)c2ccc(Cl)c(S(=O)(=O)N(C)C)c2)CC1 (configuration not stated),.,0,.,.,.,3
COc1ccc(Cc2nnc(N/N=C/c3ccc(Br)cc3)[nH]c2=O)cc1OC,-15,2,.,17,-1.2,4
CC(=O)n1cc([C@H]2C=C(C(N)=O)O[C@@H](OCc3ccc(CO)cc3)C2)c2ccccc21,.,1,.,?,.,-1
CN(C)c1ccc2nc3ccc(=[N+](C)C)cc-3sc2c1,42,1,100*,43,-1.9,5
COc1cc(/C=C/c2ccc3cccc(OC)c3n2)c(OC(C)=O)c([N+](=O)[O-])c1,38,4,14,17,-0.2,4
COC(=O)c1ccc(CN2CCC(CO)(Cc3cccc(OC)c3)CC2)cc1,24,-2,83*,40,-1.6,1
COc1ccc(NC(=O)CS(=O)CC(=O)Nc2ccc(-n3cnnn3)c(C)c2)cc1 (configuration not stated),.,-1,.,-7,.,2
O=C(NC(=S)Nc1ccc(NC(=O)c2ccccc2)cc1)c1ccc(F)cc1,.,5,.,-7,.,5
O=C(CSc1ncccc1-c1nc2ccccc2[nH]1)Nc1ccc2c(c1)OCCO2,20,3,73*,-5,-0.31,-1
Clc1ccc(CN=C(Nc2ccccc2)NC2CCCCC2)cc1,-34,0,95*,49,-0.84,-2
Cn1ccnc1C(=O)c1cc(SCC(=O)NC2CC2)nc2ccccc12,7,2,0,-23,-0.041,3
CCCCn1c(SCC(=O)N2c3ccccc3CCc3ccccc32)nc2c1c(=O)n(C)c(=O)n2C,23,3,9,25,0.56,0
Cc1cccc(C)c1NC(=S)NCc1ccncc1,0,-1,.,?,-0.98,-2
COC(=O)c1ccccc1NC(=O)c1ccccc1N(C)S(C)(=O)=O,14,-1,19,.,0.033,-2
Cn1cnnc1Sc1ccc(C(=O)NCCC23CC4CC(CC(C4)C2)C3)cc1[N+](=O)[O-],5,3,51*,32,0.11,-2
CCOC(=O)C1=CN(Cc2cccc(F)c2)S(=O)(=O)N(CC)C1c1ccc(C(F)(F)F)cc1 (configuration not stated),.,12,.,.,.,1
OCCNCCOCCOc1ccccc1-c1ccccc1,22,3,62*,1,0.5,-1
CSC1=NCCN1C(=O)C(C)(C)Oc1ccc(Cl)cc1,.,-1,30,6,0.26,-4
O=C(c1ccc(Cl)c(S(=O)(=O)N2CCOCC2)c1)N1CCc2ccccc2C1,.,-2,.,.,.,-2
CN(C)S(=O)(=O)c1ccc2c(c1)Cc1cc(S(=O)(=O)N(C)C)ccc1-2,.,0,.,2,.,1
